In ChEMBL document CHEMBL4373735, “N-alkyl-hydroxybenzoyl anilide hydroxamates as dual inhibitors of HDAC and HSP90, downregulating IFN-γ induced PD-L1 expression” (Eur J Med Chem, 2020):

Legend:
[1] = biological target: Polyamine deacetylase HDAC10 (Homo sapiens, UniProt Q969S8); test: Inhibition of human HDAC10 using fluorescent-labelled p53 residues 379 to 382 (RHKKAc) peptide as substrate by fluorescence assay
Method in brief: (§1)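 Isoform assays run by an outside contractor. […] Trichostatin A tested in parallel the same way as control.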

Histone deacetylase 8 = Histone deacetylase 8 (Homo sapiens, UniProt Q9BY41); test: Inhibition of recombinant C-terminal His-fusion tagged and N-terminal Streptavidin2-tagged human HDAC8 (1 to 377 residues) expressed in insect cells using RHK-K(Ac)-AMC as substrate after 60 mins by fluorescence assay; method in brief: as §1
NCI-H1975 = test: Inhibition of IFNgamma-induced PD-L1 expression in human NCI-H1975 cells assessed as reduction in PD-L1 expression incubated for 48 hrs by Western blot analysis; format: functional, cell-based
Method in brief: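 H1975 cells exposed to IFN-γ 20 ng/ml alone or together with compound at the indicated concentrations for 48 h. Lysates run on 10% reducing SDS-PAGE and transferred to nitrocellulose. Blocked in 5% milk/PBST, probed with mouse anti-PD-L1 for 1 h, HRP goat anti-mouse detected by ECL. β-actin used as loading control.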

Histone deacetylase 2 = Histone deacetylase 2 (Homo sapiens, UniProt Q92769); test: Inhibition of recombinant human GST-tagged HDAC2 (1 to 488 residues) expressed in baculovirus infected sf21 cells using RHK-K(Ac)-AMC as substrate after 60 mins by fluorimetry assay; method in brief: as §1
[2] = biological target: T1, Histone deacetylase (Homo sapiens) (UniProt Q13547+O15379+Q9UBN7+Q92769+Q9UQL6+Q8WUI4+Q9BY41+Q96DB2+P56524+Q9UKV0+Q969S8); test: Inhibition of HDAC in human H1975 cells assessed as Histone H3 acetylation after 24 hrs by Western blot analysis; format: cell-based
Method in brief: (§2)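 Whole-cell lysates from H1975 cells after 24 h culture with compound at the indicated concentrations. Acetylated α-tubulin and acetylated histone H3 detected by immunoblot: SDS-PAGE, PVDF transfer, primary antibody overnight at 4°C, HRP secondary, ECL. Repeated at least three times.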

[3] = biological target: T1, Histone deacetylase (Homo sapiens); test: Inhibition of HDAC in human H1975 cells assessed as alpha tubulin acetylation after 24 hrs by Western blot analysis; format: cell-based; method in brief: as §2
[4] = biological target: Protein deacetylase HDAC6 (Homo sapiens, UniProt Q9UBN7); test: Inhibition of recombinant human N-terminal GST-tagged HDAC6 (1 to 1125 residues) expressed in baculovirus infected insect cells using RHK-K(Ac)-AMC as substrate after 90 mins by fluorimetry analysis; method in brief: as §1
Chain of Protein deacetylase HDAC6 (Q9UBN7 whole entry, the tested form may be a part): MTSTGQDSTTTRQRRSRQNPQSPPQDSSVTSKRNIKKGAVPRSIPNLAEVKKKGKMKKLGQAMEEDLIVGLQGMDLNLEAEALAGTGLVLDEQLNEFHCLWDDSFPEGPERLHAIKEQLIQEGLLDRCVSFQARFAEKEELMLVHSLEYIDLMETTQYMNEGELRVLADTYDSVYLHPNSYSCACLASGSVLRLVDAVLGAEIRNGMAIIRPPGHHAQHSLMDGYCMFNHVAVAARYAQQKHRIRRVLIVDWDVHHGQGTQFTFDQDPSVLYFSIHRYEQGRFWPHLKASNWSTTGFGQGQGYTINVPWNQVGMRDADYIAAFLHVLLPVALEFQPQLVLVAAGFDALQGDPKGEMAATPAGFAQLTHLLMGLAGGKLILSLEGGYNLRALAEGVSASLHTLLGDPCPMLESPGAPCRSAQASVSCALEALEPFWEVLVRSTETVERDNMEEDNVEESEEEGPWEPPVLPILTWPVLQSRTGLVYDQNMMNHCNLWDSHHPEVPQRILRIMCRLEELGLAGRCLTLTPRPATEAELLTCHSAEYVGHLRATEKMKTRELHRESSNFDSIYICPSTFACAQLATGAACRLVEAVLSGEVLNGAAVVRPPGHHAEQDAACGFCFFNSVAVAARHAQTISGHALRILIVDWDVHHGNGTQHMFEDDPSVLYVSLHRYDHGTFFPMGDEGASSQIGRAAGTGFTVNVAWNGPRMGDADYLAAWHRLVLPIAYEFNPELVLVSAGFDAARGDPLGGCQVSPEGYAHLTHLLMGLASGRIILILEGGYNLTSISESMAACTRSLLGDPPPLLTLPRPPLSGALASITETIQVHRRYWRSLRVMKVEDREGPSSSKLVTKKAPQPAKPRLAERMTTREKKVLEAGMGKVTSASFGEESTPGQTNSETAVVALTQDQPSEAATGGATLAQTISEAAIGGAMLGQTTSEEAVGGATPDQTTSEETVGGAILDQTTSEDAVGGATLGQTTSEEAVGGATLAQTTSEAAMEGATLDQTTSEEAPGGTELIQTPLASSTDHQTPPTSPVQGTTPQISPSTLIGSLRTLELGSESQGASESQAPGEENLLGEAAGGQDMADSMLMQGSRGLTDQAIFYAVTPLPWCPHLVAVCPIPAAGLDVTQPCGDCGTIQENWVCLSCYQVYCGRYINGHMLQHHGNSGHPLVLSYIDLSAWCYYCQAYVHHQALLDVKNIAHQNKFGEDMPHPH

Chain of Polyamine deacetylase HDAC10 (Q969S8 whole entry, the tested form may be a part, canonical isoform): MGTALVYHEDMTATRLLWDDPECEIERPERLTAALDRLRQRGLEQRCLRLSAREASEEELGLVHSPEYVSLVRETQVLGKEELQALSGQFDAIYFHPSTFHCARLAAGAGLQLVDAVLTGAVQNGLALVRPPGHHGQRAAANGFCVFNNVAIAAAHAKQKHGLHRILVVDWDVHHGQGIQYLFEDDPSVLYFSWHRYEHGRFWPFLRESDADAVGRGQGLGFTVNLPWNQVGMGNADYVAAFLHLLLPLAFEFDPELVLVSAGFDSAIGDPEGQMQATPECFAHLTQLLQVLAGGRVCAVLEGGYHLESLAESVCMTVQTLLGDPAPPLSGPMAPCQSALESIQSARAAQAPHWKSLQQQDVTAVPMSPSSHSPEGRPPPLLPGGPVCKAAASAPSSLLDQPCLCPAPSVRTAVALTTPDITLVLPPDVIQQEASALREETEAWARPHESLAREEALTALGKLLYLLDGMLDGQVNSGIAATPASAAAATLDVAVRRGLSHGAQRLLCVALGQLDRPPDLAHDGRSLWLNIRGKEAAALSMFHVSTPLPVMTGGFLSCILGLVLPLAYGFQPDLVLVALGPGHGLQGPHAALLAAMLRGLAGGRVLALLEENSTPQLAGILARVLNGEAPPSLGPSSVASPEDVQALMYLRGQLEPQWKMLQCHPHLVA
Chain of Histone deacetylase 8 (Q9BY41 whole entry, the tested form may be a part): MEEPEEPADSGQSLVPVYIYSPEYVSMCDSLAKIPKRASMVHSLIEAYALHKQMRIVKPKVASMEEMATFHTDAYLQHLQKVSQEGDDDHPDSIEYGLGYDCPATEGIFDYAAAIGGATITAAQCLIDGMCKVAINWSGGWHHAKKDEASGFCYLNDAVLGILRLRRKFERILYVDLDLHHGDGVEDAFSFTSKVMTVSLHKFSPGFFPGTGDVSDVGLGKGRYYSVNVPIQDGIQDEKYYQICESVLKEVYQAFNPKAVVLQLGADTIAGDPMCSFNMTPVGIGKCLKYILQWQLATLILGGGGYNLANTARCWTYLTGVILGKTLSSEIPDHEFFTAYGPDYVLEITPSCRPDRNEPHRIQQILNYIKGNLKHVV
Chain of Histone deacetylase 2 (Q92769 whole entry, the tested form may be a part): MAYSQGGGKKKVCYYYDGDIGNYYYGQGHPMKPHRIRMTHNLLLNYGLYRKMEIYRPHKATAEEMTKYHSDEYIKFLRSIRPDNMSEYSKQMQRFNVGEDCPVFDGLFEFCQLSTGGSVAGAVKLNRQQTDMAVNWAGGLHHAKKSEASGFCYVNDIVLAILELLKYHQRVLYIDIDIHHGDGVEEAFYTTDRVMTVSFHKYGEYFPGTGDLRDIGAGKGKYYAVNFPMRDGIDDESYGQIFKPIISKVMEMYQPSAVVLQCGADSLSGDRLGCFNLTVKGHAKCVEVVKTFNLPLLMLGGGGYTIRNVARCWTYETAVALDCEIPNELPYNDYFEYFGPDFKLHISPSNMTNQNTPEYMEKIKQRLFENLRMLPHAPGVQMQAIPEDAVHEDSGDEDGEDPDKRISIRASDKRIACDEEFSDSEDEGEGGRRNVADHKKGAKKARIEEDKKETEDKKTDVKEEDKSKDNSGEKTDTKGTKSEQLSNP

Row | SMILES | IC50 [1] | IC50 (Histone deacetylase 8) | inhibition (NCI-H1975) | IC50 (Histone deacetylase 2) | inhibition [2] | inhibition [3] | IC50 [4]
1 | CC(C)c1cc(C(=O)N(C)c2ccc(NC(=O)CCCCCCC(=O)NO)cc2)c(O)cc1O | 2670 nM | 422 nM | Dose-dependent effect | 1190 nM | Dose-dependent effect | Dose-dependent effect | 40 nM
2 | CC(C)c1cc(C(=O)N(C)c2ccc(NC(=O)CCCCCCCC(=O)NO)cc2)c(O)cc1O | > 10000 nM | 3410 nM | Dose-dependent effect | 4910 nM | Dose-dependent effect | Dose-dependent effect | 316 nM
